Screening data from PubChem.
CHOP UPR activ: activators of apoptotic CHOP UPR arm, primary screen, cell-based, CHO-CHOP luciferase reporter, luminescence, uHTS; hit rate 0.34% among 330,000; activation, % at 10 µM; UPR activation; percent of tunicamycin response over DMSO baseline; AID 449763, 2010;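 active = at 10 µM dose, activation of 40% or more, normalized to positive control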
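assay system = CHO CHOP reporter cells | amount = 500 CHO-CHOP cells per well | buffer or medium = F12 with 10% FBS | incubation = 16-18 h cell attachment, then 6 h compound exposure, 37 °C | detection = luminescence read with Steady-Glo | read-out = percent activation relative to tunicamycin control | controls = tunicamycin high control, DMSO low control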
XBP1 UPR activ: activators of adaptive XBP1 UPR arm, primary screen, cell-based, CHO-XBP1 luciferase reporter, luminescence, uHTS | IRE1-XBP1 UPR activation; percent of tunicamycin response, DMSO as zero | activation, % at 20 µM | hit rate 0.33% among 330,000 | AID 463104, 2010;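 active = versus positive control, 20 µM dose yields 30% or more activation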
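Material: CHO cell line with stable XBP1 luciferase reporter; schedule: 16-18 h cell attachment at 37 °C, then 6 h compound exposure; signal: glow luminescence from Steady-Glo reagent; medium: serum-containing F12 medium, 10% FBS; benchmarks: tunicamycin 10 µg/mL and vehicle-only wells; read-out: percent activation relative to tunicamycin reference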
Jurkat NFkB inh: inhibitors of induced NF-kB luciferase reporter, primary screen, TCR NF-kB activation inhibitor project, cell-based, luminescence, uHTS | Jurkat, PMA/ionomycin-induced NF-kB luciferase reporter | inhibition, % at 4 µM | hit rate 0.53% among 330,000; in the data active = inhibition above about 50%
697 NFkB inh: inhibitors of PMA/ionomycin-induced NF-kB reporter, 697 cells, primary screen, B-cell NF-kB inhibitor project, cell-based, luminescence, uHTS; 697 B-cell NF-kB luciferase reporter, 16 h; inhibition, % at 4 µM; hit rate 0.33% among 330,000; AID 435022, 2010; in the data active = inhibition above about 35%
CHOP inhibitor: inhibitors of CHOP promoter induction, primary screen, cell-based, unfolded protein response, luciferase reporter; CHO-K1 CHOP-promoter luciferase, tunicamycin-induced, 15-18 h; hit rate 3.8% among 220,000; inhibition, % at 10 µM; AID 2732, 2010;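 active = compounds that reduced the stress-induced luciferase reporter signal by more than about 70% of percent inhibition, limit read from the data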
Numbers stand for hits; . = inactive; / = no result shown. This is one part of a sample in which hits are shown more often than they occur.

SMILES	CHOP UPR activ	XBP1 UPR activ	Jurkat NFkB inh	697 NFkB inh	CHOP inhibitor
CCCCC(CC(O)COCC(C)C)C(=O)NN (stereo not given)	.	.	.	.	.
COc1ccc(C(=O)Nc2ccc(S(=O)(=O)N(C)c3ccccc3)cc2)cc1	.	.	.	.	/
CCOC(=O)c1cc2occc2n1CC(=O)Nc1ccc(OC)cc1OC	.	.	.	.	84
Cc1sc(NC(=O)c2ccco2)c(C(c2cccnc2)N2CCN(CCO)CC2)c1C (stereo not given)	.	.	.	.	.
Cc1ccc(-c2cc(-c3ccc4c(c3)OCO4)c(C#N)c(N)n2)o1	.	.	.	.	.
CC(C)CNC(=O)COc1ncnc2sccc12	.	.	.	.	.
Cn1c(C(=O)N2CCCC2)cc2c(=O)n(C)c3ccccc3c21	/	/	/	/	.
CC(C)(C)c1ccc(C2C(C#N)=C(N)Oc3n[nH]c(-c4cccnc4)c32)cc1 (stereo not given)	.	.	.	.	76.1
CCCCCc1cc(=O)oc2c(C(CCN3CCCC(C)C3)c3ccc4c(c3)OCO4)c(OC)cc(OC)c12 (stereo not given)	.	.	.	.	77
COc1ccc(CNC(=O)c2nc(S(=O)(=O)Cc3ccccc3)ncc2Cl)cc1	164.0	.	.	.	/
CC(=O)NC1=NC(=O)/C(=C/c2cc(C)n(-c3cccc(C(=O)O)c3)c2C)S1	.	.	.	.	.
FC(F)(F)c1cc(-c2ccc(Cl)cc2)nc(NCc2cccnc2)n1	.	.	.	.	89.0
COc1cccc(/C=N/Nc2snc(SC)c2C#N)c1O	.	.	.	.	.
CCC1Oc2ccccc2N(CC(=O)NCc2ccco2)C1=O (stereo not given)	.	.	.	.	.
COc1cccc(NC(=O)CN(C)C(C)C(=O)NC(=O)NC2CCCCC2)c1 (stereo not given)	.	.	.	.	/
COc1ccc(NC(=O)c2cc(-c3cc(C)ccc3O)n[nH]2)cc1Cl	.	.	.	.	78
COc1ccc(/C=N/NC(=O)c2ccc(CSc3nc(C)cc(C)n3)cc2)cc1O	.	.	.	.	.
CCN1C(=O)C(CC(=O)Nc2ccc(F)cc2)N(CCCN2CCN(c3ccc(F)cc3)CC2)C1=S (stereo not given)	.	.	.	.	95
CCN=C1S/C(=C\c2cn(C(C)=O)nc2-c2ccccc2)C(=O)N1CC	.	.	.	.	71
Cc1oc(-c2ccc3c(c2)OCCO3)cc1C(=O)NCC(=O)O	.	.	.	.	.
CCN(CC)c1ccc(N=Cc2c(C)[nH]c3ccccc23)cc1	.	.	.	.	97
CCCC1=C(C(=O)OCC)C(c2ccc(OC)c(C)c2OC)C(C#N)=C(N)O1 (stereo not given)	.	.	.	.	72
Oc1ccc(C[C@@H]2CNC(=S)N2CCc2cc(C(F)(F)F)cc(C(F)(F)F)c2)cc1	.	.	.	.	80.3
O=C(/C=C/c1ccccc1)C1C(=O)c2ccccc2C1=O	.	.	.	.	.
COc1ccc2cc3c(N)nn(C(=O)Cc4ccccc4OC)c3nc2c1	.	.	.	.	81.0
SMILES	CHOP UPR activ	XBP1 UPR activ	Jurkat NFkB inh	697 NFkB inh	CHOP inhibitor
N=C(N)SCc1cn(-c2ccccc2)nc1-c1ccc(Br)cc1	/	/	/	/	106.2
COc1cccc(Cn2c(Oc3cccc(C)c3)nc3c2c(=O)n(C)c(=O)n3C)c1	.	.	.	.	78.7
COc1cc(N/N=C(\C)c2ccc(O)c(C)c2)nc(-c2ccccc2)n1	.	.	.	.	.
CCOC(=O)c1cnc2ccc(OCC)cc2c1NCc1ccccc1OC	.	.	.	.	82
COc1ccc2nc3ccccc3nc2c1NC(=O)c1ccc(Br)cc1	.	.	.	.	78.8
CCOc1ccccc1NC(=O)Cn1nnc(-c2ccc(OCC)c(OCC)c2)n1	.	.	.	.	87.3
Cc1ccc(S(=O)(=O)N2CCOCC2)cc1C(=O)NCC1CCCCC1	.	.	.	.	/
Cc1ccc2oc(-c3cccc(NC(=O)c4ccc(Br)o4)c3)nc2c1	.	.	.	.	.
CC(Nc1cccc2ccccc12)C(=O)N/N=C/c1ccc([N+](=O)[O-])cc1 (stereo not given)	.	.	.	.	82
COc1ccc(-c2nnnn2-c2ccc(F)cc2F)cc1	.	.	.	.	.
O=C(COC(=O)c1cc(=O)[nH]c2ccccc12)c1ccc(Br)cc1	.	.	.	.	71.7
CCCCC(=O)Nc1nnc(SCC(=O)NCC2CCCO2)s1 (stereo not given)	.	.	.	.	/
CCOc1ccc(N2C(=O)CC(Sc3nc4ccc(OCC)cc4s3)C2=O)cc1 (stereo not given)	.	.	.	.	/
COc1cc(OC)cc(C(=O)Nc2nnc(NC(=S)Nc3ccccc3)s2)c1	.	.	.	.	108
C=CCN(c1ccccc1OC)S(=O)(=O)c1cccc(C(=O)OCC(=O)c2c[nH]c3ccccc23)c1	.	.	.	.	72.7
CCOCCn1c(=NC(=O)c2cc(Cl)sc2Cl)sc2cc(S(N)(=O)=O)ccc21	.	.	.	.	90.4
C=CC(C)Sc1nc2c(c(=O)n(C)c(=O)n2C)n1Cc1ccccc1Cl (stereo not given)	.	.	.	.	82.8
CCOC(=O)CSc1nc2sc(C)c(C)c2c(=O)[nH]1	.	.	.	.	.
O=C(c1ccc(Br)o1)N1CCN(c2ccc3nnc(-c4ccc(F)cc4)n3n2)CC1	.	.	.	.	.
COc1ccc(C(=O)N[C@H](C(=O)OCC(=O)NC(=O)c2cccn2C)C(C)C)cc1	.	.	.	.	.
O=C1/C(=C/N(C(=O)c2ccco2)c2ccc(Cl)cc2)Sc2ccccc21	/	/	/	/	88.4
O=C(Nc1ccc(F)cc1)c1cnc(-c2ccccc2)nc1-c1ccccc1	.	.	.	.	81
Clc1cccc(CSc2ncn(-c3ccccc3)n2)c1	.	.	.	.	92.5
O=S(=O)(Cc1ccccc1)c1cnc2ccccc2n1	.	.	.	.	.
CCCCCOC(=O)Nc1nnc(CCCCC)s1	.	.	.	.	95.1
C1=CC(c2cc3ccccc3o2)OC(CCc2ccccc2)C1 (stereo not given)	.	.	.	.	/
COc1ccccc1CNC(=O)COc1ccc(S(=O)(=O)N2CCOCC2)cc1C	.	.	.	.	/
Cc1ccc(C(c2nnnn2C2CCCC2)N2c3ccccc3CC2C)cc1 (stereo not given)	.	.	.	.	.
CCOC(=O)c1sc(/N=C/c2ccc(O)cc2O)cc1C	.	.	.	.	94
Cc1ccc2nc(-c3ccc(NC(=O)CN4C(=O)NC(C)(c5ccc(OC(F)F)cc5)C4=O)cc3)sc2c1 (stereo not given)	.	.	.	.	76
